# This is a sample that favours compounds with a hit; in the whole collection about 2.7% have one here.
# DENV2 CPE rescue = protects cells from dengue virus 2 cytopathic effect. DENV2-infected cells, cytopathic effect rescue, plate reader. CPE inhibition, % at 9.99 µM. actives 1.7% (n = 350,000). AID 651640; in the data active means CPE inhibition above about 20%, passing the limit was not always enough; tested in BHK-21 cells;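 further: 0% = median of neutral control wells and 100% = median of positive control wells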
# SIRT5 block = sirtuin-5 (human) deacylase inhibition; inhibition, % at 15 µM; Q9NXA8; AID 652115; actives 1.1% (n = 330,000); Purified SirT5, succinyl-peptide AMC, trypsin-coupled fluorescence; in the data active means inhibition above about 15%
# MLL AF4-AF9 inh = MLL-AF4/AF9 protein interaction inhibition; P42568; inhibition, % at 10 µM; AID 651704; actives 0.47% (n = 350,000); AlphaScreen, biotin-AF4 peptide binding to FLAG-AF9;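 active means every replicate reaching a set inhibition limit, whatever the replicate mean, cut at about 25% in these data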;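 further: 0% = plate neutral control median and 100% = total signal loss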
# CaV13 ICDI inh = Primary screen for inhibitors of IQ motif and Ca2+-dependent inactivation inhibitor domain binding in CACNA1D, Förster resonance energy transfer in living cells, …; HEK cells, CFP/YFP FRET ICDI-IQ, plate reader, 10 min; percent FRET-ratio fall versus neutral wells; actives 0.098% (n = 340,000); AID 743397; inhibition, % at 12.3 µM;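 active means mean replicate inhibition of at least 30% and at least 1% of replicates passing that level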;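 further: 0% = median of the neutral control wells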
# S100A4 MyoIIA = inhibitors of human S100A4 binding to myosin IIA peptide; S100A4/TAMRA-MyoIIA peptide fluorescence polarization; inhibition, % at 10.7 µM; P26447; actives 0.14% (n = 360,000); AID 652163;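 active means mean inhibition of at least 70% across replicates, with every replicate also reaching that level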
# Target sequence (P26447 whole entry, looked up): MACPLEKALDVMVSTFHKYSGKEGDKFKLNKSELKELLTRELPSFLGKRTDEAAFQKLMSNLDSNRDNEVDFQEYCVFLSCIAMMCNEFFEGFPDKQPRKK
#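 Material: S100A4 monomer (human). Medium: Calcium-containing HEPES buffer, pH 7.2. Probe or stimulus: labelled myosin peptide probe, 5 nM. Compound dosing: one concentration per compound. Timing: polarization read 5 min after assay mix addition, stable 5–60 min. Benchmarks: DMSO as neutral control, TFP as positive control.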
# Alpha interfer = interferes with the AlphaScreen assay signal; AlphaScreen interference counter-screen, signal luminescence; shares compounds with MLL AF4-AF9 inh; AC50, µM (titrated, usually from 12 µM), inactives show at the top dose activity change, negative = inhibition; AID 720494; actives 45% (n = 530); cut-off not given, nearly all actives have AC50 up to about 14 µM
# Numbers without * were called inactive; u = inconclusive; x = no result shown; ! = not confirmed by another sample.
SMILES,DENV2 CPE rescue,SIRT5 block,MLL AF4-AF9 inh,CaV13 ICDI inh,S100A4 MyoIIA,Alpha interfer
CC(C)NC(=O)N(C)C[C@@H]1Oc2ccc(NC(=O)CCCCCC(=O)Nc3ccccc3N)cc2CC(=O)N([C@H](C)CO)C[C@@H]1C,-2.7,x,0.1,x,-3.7,x
COc1ccc(C(C)=O)cc1CSc1nnc(Nc2ccccc2)s1,x,x,x,-3.8,x,x
O=[N+]([O-])c1ccc(/C=N/Nc2ccnc3cc(Cl)ccc23)o1,6.8,-1.0,27.6*,-5.1,-39.7,-29.0%
C[C@@H]1CCCCO[C@H](CN(C)C(=O)Nc2ccc3c(c2)OCO3)[C@@H](C)CN([C@H](C)CO)C(=O)c2cc(N(C)C)ccc2O1,-10.8,1.1,9.9,x,0.6,x
O=C(O)c1ccccc1-c1ccccc1C(=O)Nc1ccc2c(c1)CCC2,-1.4,1.6,0.8,-21.2,-0.4,x
COc1ccc(NC(=O)N(C)C[C@H]2Oc3c(NS(=O)(=O)c4ccc(C)cc4)cccc3C(=O)N([C@H](C)CO)C[C@H]2C)cc1,-3.4,-0.8,1.9,x,4.3,x
CN(C)CCCN1c2ccccc2Sc2ccc(Cl)cc21,u,-5.4,38.8*!,-6.2,1.7,-32.5%
COc1ccc(S(=O)(=O)Nc2ccc3c(c2)C(=O)N([C@H](C)CO)C[C@H](C)[C@@H](CN(C)S(=O)(=O)c2ccc(C)cc2)OCCCC[C@@H](C)O3)cc1,0.3,13.1,-0.8,x,-11.4,x
CN=c1scc(-c2ccc(OC)cc2)n1/N=C(\C)c1cccnc1,-5.7,2.3,48.2*,-12.2,5.4,11.4µM*
OCCN1CCN(CCCN2c3ccccc3Sc3ccc(Cl)cc32)CC1,-4.8,-3.9,39.8*,-5.7,-1.0,-32.4%

# Source: PubChem (Broad Institute)
